Screening data from PubChem.
In the library only some 3.7% were active in any assay of this set; here they are far more common.
KCNQ1 act = potentiators or activators of KCNQ1 channel, primary screen, cell-based, thallium flux, high-throughput | AID 2648, 2010 | CHO-K1 KCNQ1, thallium flux FluxOR fluorescence; active compounds read high | B-score at 10 µM | 0.35% of 310,000 active;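 active = fluorescence ratio B-score, a plate-corrected score, at least three library SD, with initial intensity B-score within 5 SD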
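System: Stable KCNQ1 CHO-K1 line | Incubation: 90 min dye loading and 20 min compound exposure, both at room temperature | Measure: Ratio B score | Medium: Assay buffer for compound exposure, DMSO matched across wells | Compound dosing: Single-concentration screen | Probe or stimulus: K+/Tl+ depolarizing stimulus | Measured by: Kinetic FluxOR fluorescence, 10 s baseline plus 110 s post-stimulus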
KCNQ1 block = inhibitors of human KCNQ1 channel, primary screen, cell-based, thallium flux, high-throughput. Potassium voltage-gated channel subfamily KQT member 1 (Homo sapiens), P51787. CHO-K1 KCNQ1, FluxOR thallium flux fluorescence; active compounds read high. B-score at 10 µM. 1.3% of 310,000 active. AID 2642, 2010;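 active = compounds whose thallium flux B-score, printed positive for inhibition, exceeds three library SD while starting fluorescence stays within three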;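 note: channel opened by potassium depolarization with thallium stimulus after 20 min compound exposure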
hERG protect = hERG rescue from dofetilide block, primary screen, cell-based, CHO-hERG, FluxOR thallium flux, dofetilide IC70; dofetilide IC70 present; activation (rescue from dofetilide block), less the hit threshold, % at 10 µM; 0.51% of 310,000 active;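 active = activation above the mean of controls blocked by dofetilide plus 5 SD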;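 note: thallium influx through hERG after potassium depolarization seen as dye fluorescence rise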
Kir21 block = inhibitors of mouse Kir2.1 inward-rectifier potassium channel; B-score at 10 µM; AID 1672, 2009; HEK293-Kir2.1, FluxOR thallium flux fluorescence; active compounds read low; Inward rectifier potassium channel 2 (Mus musculus), P35561; 0.85% of 310,000 active;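 active = fluorescence ratio B-score at or below minus 3 SD of library scores, with starting-brightness B-score within 2 SD, cut at about -4.2 in these data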;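 note: channel flux triggered by added potassium and thallium sulfate stimulus; B-score of peak minus minimum fluorescence over baseline after thallium stimulus; more negative B-score means stronger Kir2.1 block with less thallium influx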
Target sequence (P35561 whole entry, looked up): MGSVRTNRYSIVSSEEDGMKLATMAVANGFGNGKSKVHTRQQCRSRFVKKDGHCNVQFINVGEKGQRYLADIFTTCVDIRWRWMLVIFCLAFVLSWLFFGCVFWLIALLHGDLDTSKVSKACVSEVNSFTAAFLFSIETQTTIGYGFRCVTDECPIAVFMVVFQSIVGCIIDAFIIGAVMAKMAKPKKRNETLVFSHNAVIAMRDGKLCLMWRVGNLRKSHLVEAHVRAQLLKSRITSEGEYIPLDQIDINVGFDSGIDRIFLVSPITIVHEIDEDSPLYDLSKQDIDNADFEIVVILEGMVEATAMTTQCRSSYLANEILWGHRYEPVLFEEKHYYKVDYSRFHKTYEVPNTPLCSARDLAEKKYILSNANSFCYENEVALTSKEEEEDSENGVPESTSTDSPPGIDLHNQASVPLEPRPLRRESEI
KCNK9 block = KCNK9 potassium channel inhibitors, primary screen, HEK293 cells, thallium flux | Potassium channel subfamily K member 9 (Homo sapiens), Q9NPC2 | FluxOR thallium flux fluorescence; active compounds read low | B-score at 10 µM | 1.2% of 310,000 active;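 active = ratio B-score over 3 SD below the library mean, with starting fluorescence within 5 SD of its mean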;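 note: negative B-score means less thallium flux so channel inhibition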
KCNK3 block = human KCNK3 channel inhibitors, primary screen, CHO cells, FluxOR thallium flux, B-score. B-score at 10 µM. 0.84% of 340,000 active. AID 602410, 2012. FluxOR fluorescence; active compounds read low. Potassium channel subfamily K member 3 (Homo sapiens), O14649;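 active = B-score under library mean minus 4 SD, starting fluorescence ratio at most library mean plus 5 SD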;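 note: more negative B-score means stronger inhibition of thallium flux through KCNK3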
KCNK9 inh conf = KCNK9 potassium channel inhibitors, confirmation, HEK293 cells, thallium flux, duplicate; FluxOR thallium flux fluorescence; AID 492992, 2010; 43% of 4,900 active; shares compounds with KCNK9 block; inhibition, % at 10 µM;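 active = thallium signal inhibited by more than 5 SD of the compound-free buffer control wells, on both duplicate plates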;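 note: 0% = assay buffer control wells without compound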
Kir2-1 spec = mouse Kir2.1 channel inhibition, confirmation, selectivity assay for KCNK9 modulator project, cell-based, HEK293, thallium flux. shares compounds with KCNK9 block. inhibition, % at 10 µM. 4% of 4,900 active. Kir2.1 cells, FluxOR thallium flux fluorescence;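 active = thallium signal drop more than 5 SD beyond the mean of the no-compound control wells, seen in both duplicate plates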;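 note: signal is fluorescence rise after thallium addition divided by baseline fluorescence; plate controls were assay buffer only for no effect and full block by chlorpromazine control for full effect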
HEK293 Tl ctr = thallium flux in non-induced HEK293 cells, confirmation, counter-screen for KCNK9 inhibitor project, cell-based, second counter screen, non-induced KCNK9-HEK293; FluxOR thallium flux; inhibition, % at 10 µM; shares compounds with KCNK9 block; 40% of 4,900 active;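 active = thallium signal drop beyond 5 SD of the untreated control mean, on both duplicate plates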;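 note: plate controls were buffer only IC0 wells for no effect and SID17386958 at its maximal inhibitory level for full effect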
Active calls of the source: *; i = inactive; . = not tested or not shown.

SMILES	KCNQ1 act	KCNQ1 block	hERG protect	Kir21 block	KCNK9 block	KCNK3 block	KCNK9 inh conf	Kir2-1 spec	HEK293 Tl ctr
O=S(=O)(c1ccc(F)cc1)N1CCN(CCc2ccccc2)CC1	i	i	-6.0	-0.57	i	i	i	i	i
O=C(Nc1ccc(Oc2ccc(C(F)(F)F)cn2)c(Cl)c1)C1CC1	i	i	-10.6	1.03	i	i	.	.	.
Cc1cc(N/N=C/c2ccccc2)nc(NCc2ccccc2)n1	i	i	-3.6	0.65	i	i	.	.	.
CN(CCCNC(=O)c1ccc(CS(=O)c2ccc(Br)cc2)o1)Cc1ccccc1 (configuration not stated)	i	i	-9.8	-0.4	i	i	.	.	.
C/C=C\C=C\C(=O)Nc1cccc(C2=NOC3(C2)C[C@@H](C(N)=O)N(C(=O)C(c2ccccc2)c2ccccc2)C3)c1 (some centres not stated)	i	i	-4.8	0.84	i	i	.	.	.
COc1ccc(N(CC(=O)N2CCN(c3ccc(F)cc3)CC2)S(=O)(=O)c2c(C)noc2C)cc1	i	i	-12.2	0.26	i	i	.	.	.
Cc1oc(-c2ccccc2F)nc1CS(=O)(=O)CC(=O)NCc1ccccc1Cl	i	i	-10.4	1.86	i	i	.	.	.
Cc1cc(Cl)ccc1OCCCC(=O)N1CCCc2ccccc21	i	i	-10.3	-2.97	i	i	i	67.0%*	i
Cc1cc(C)c(S(=O)(=O)N2CCOC2CNC(=O)C(=O)NCCCN2CCOCC2)c(C)c1 (configuration not stated)	i	i	-2.0	1.18	i	i	.	.	.
O=c1c2ccccc2nc(/C=C/c2cccnc2)n1CCc1ccccc1	i	i	-13.0	-0.72	-9.34*	i	i	i	27.0%*
CC1CN(C(=O)COc2ccc3ccccc3c2)CC(C)O1 (configuration not stated)	.	.	.	.	.	i	.	.	.
O=C(OCCN(C1=NS(=O)(=O)c2ccccc21)c1ccccc1Cl)c1ccc(Cl)cc1	i	i	-9.6	1.3	-8.11*	i	30.0%*	i	30.0%*
c1ccc(-c2csc3ncnc(NCc4ccccn4)c23)cc1	i	i	-24.1	-2.45	i	i	.	.	.
CC(CC(=O)Nc1cccc(Cl)c1)c1ccccc1 (configuration not stated)	i	i	-14.7	0.23	i	i	.	.	.
O=C(C1CCCCC1)N1CCN(S(=O)(=O)c2cccc([N+](=O)[O-])c2)CC1	i	i	-9.0	0.07	i	i	.	.	.
COc1ccc(CC(C)CC(=O)Nc2ccc(OC)cc2)cc1 (configuration not stated)	i	i	-12.8	0.86	i	i	.	.	.
CNC(=S)NCc1ccc2[nH]c3c(c2c1)CCCC3	i	i	-24.8	-0.13	i	i	.	.	.
CCOC(=O)C1=C(COC(=O)CNC(=O)c2cc(OC)c(OC)c(OC)c2)NC(=O)NC1C (configuration not stated)	i	i	-20.2	0.44	i	i	.	.	.
CC1(C)Cc2c(C#N)c(SCCO)nc(N3CCOCC3)c2CO1	i	i	-10.6	0.22	i	i	.	.	.
Cc1ccc(S(=O)(=O)Nc2nc(C)c(NC(=O)Nc3ccc(Cl)cc3Cl)s2)cc1	i	i	-3.1	0	i	i	.	.	.
Cc1cc(N2CCOCC2)nc(N2CCOCC2)n1	i	i	-3.8	0.04	i	i	.	.	.
Cc1ccc(SCC(=O)Nc2ccc(-c3nc4ccccc4[nH]3)cc2)cc1	i	i	-2.8	0	i	i	.	.	.
CCOc1ccc(N2CC(C(=O)Nc3ccc4c(c3)OCCO4)CC2=O)cc1 (configuration not stated)	i	i	-14.9	-0.08	i	i	.	.	.
CCCCn1cc(C(=O)c2cc(Br)ccc2O)cc(C#N)c1=O	i	i	-11.5	0	i	i	.	.	.
COc1ccc(OC)c(NC(=O)c2cc(OC(C)=O)cc(C(=O)Nc3cc(OC)ccc3OC)c2)c1	i	i	-6.9	0.39	-9.52*	i	49.0%*	i	i
SMILES	KCNQ1 act	KCNQ1 block	hERG protect	Kir21 block	KCNK9 block	KCNK3 block	KCNK9 inh conf	Kir2-1 spec	HEK293 Tl ctr
CCOc1ccc(N=C2SCCCN2C(=O)c2c(CC)noc2C)cc1	i	i	-6.5	3.45	i	i	.	.	.
Cc1ccc(CN2CC(C(=O)OCc3ccccc3Cl)CC2=O)cc1 (configuration not stated)	i	i	-16.6	-0.95	i	i	.	.	.
CC(C)c1ccc(NC(=O)c2snc3ccc(Cl)cc23)cc1	i	i	-11.2	0.62	i	i	.	.	.
CCCC/C=C/C(NC(=O)CCc1ccccc1)c1ccccc1 (configuration not stated)	i	i	-4.8	0.22	-10*	i	47.5%*	i	35.0%*
NC(=O)CSc1nc(-c2ccccc2Cl)ns1	i	i	-9.2	0.77	i	i	.	.	.
CCOc1ccc(C(=O)Nc2ccc(Cc3ccncc3)cc2)cc1Br	i	i	-3.8	1.22	i	i	i	i	i
CC(C)C[C@H](NC(=O)OC(C)(C)C)C(=O)N/N=C/C1=Cc2ccccc2OC1C (some centres not stated)	i	i	-10.0	0.23	-11.2*	i	67.5%*	i	32.5%*
CCOC(=O)c1ccc(N/C(=N\S(=O)(=O)c2ccccc2C)c2ccccc2)cc1	i	i	-17.5	-0.07	-8.43*	i	39.0%*	i	28.5%*
